Screens from PubChem BioAssay.
Dynein cargo inh: dynein cargo transport inhibition | 0.47% of 220,000 active | 3617.4 mouse cells, GR-EGFP nuclear translocation imaging; test concentration mostly 20 µM; stimulated with dexamethasone, 1 µM; active compounds read low | z-score, hits read low | AID 1381;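 active means plate z-score of nuclear minus cytoplasmic receptor signal below a set negative limit, without overly bright fluorescence or cell loss, cut at about -3.5 in these data, passing the limit was not always enough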;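 further: z-score of nuclear minus cytoplasmic ring GR-EGFP intensity difference per well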
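Buffer or medium – tet-free medium with charcoal-stripped serum · Signal – automated 10x imaging of fixed Hoechst-stained cells · Also added – dexamethasone agonist, 1.0 µM final, for 30 min · Incubation – induction 48 h, compound 1 h, agonist 30 min · Read-out – GR-EGFP nuclear translocation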
MEKK3 PB1 HTS: modulators (inhibitors or enhancers) of MEK5 binding to human MEKK3 PB1 domain; Q99759; bead-based flow cytometry, Alexa488-MEK5 binding to MEKK3; actives lie on both sides; 0 = blocked by unlabeled MEK5, 100 = vehicle; binding response (% of control), % at 10 µM; 1.4% of 290,000 active;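 active means binding response more than 3 SD above or below the average of its plate-row segment, actives on both sides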;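 further: Alexa488 bead fluorescence after subtracting the streptavidin-only scavenger bead signal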
MEKK2 WT-MEK5: raises or lowers MEK5 binding to wildtype human MEKK2 PB1 domain | AID 1531 | 1.1% of 290,000 active | binding response (% of control), % at 10 µM | bead flow cytometry, Alexa488-MEK5 binding to MEKK2 WT; actives lie on both sides; in the data active means binding response below about 67% or above about 130%
ATG4B inh: blocks human ATG4B protease cleavage of LC3 substrate. ATG4B cleavage of LC3-PLA2, NBD-HPC fluorescence, 1 h. inhibition, % at 8.33 µM. 0.51% of 340,000 active. AID 504462; in the data active means inhibition above about 40%
B2AR ag: human beta-2 adrenergic receptor agonism by FAP | P07550 | Am2.2-beta2AR cells, FAP receptor internalization, flow cytometry | response, % (test concentration not listed) | 0.43% of 340,000 active | AID 504454;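 active means response above a set limit, near 3 SD of response in nonfluorescent compounds, cut at about 42% in these data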
Target sequence (P07550 whole entry, looked up): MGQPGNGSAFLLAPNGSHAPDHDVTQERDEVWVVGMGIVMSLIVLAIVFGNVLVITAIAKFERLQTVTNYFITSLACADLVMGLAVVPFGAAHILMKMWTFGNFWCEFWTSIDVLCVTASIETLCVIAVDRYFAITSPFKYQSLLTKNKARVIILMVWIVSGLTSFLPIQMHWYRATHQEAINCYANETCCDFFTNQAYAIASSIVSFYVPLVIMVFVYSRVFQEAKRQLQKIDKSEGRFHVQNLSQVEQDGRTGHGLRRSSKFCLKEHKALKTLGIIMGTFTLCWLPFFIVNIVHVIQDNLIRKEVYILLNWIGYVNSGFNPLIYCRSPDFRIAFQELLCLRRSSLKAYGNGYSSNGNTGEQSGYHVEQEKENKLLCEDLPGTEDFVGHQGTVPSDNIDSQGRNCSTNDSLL
MEKK2 mut-MEK5: signal of MEK5 binding to mutant human MEKK2 PB1 domain. bead flow cytometry, Alexa488-MEK5 binding to MEKK2 mutant. percent response, % at 10 µM. 0.35% of 290,000 active. AID 1530; in the data active means percent response above about 24%, passing the limit was not always enough
MEKK2wt confirm: raises or lowers MEK5 binding to wildtype human MEKK2, retest | shares compounds with MEKK3 PB1 HTS | bead flow cytometry, Alexa488-MEK5 binding to MEKK2 WT; actives lie on both sides | binding response (% of control), % at 10 µM | 2.4% of 5,900 active | AID 1892; in the data active means binding response below about 16% or above about 210%; inactive means in between
MEKK2mut confirm: signal of MEK5 binding to mutant human MEKK2, retest. shares compounds with MEKK3 PB1 HTS. bead flow cytometry, Alexa488-MEK5 binding to MEKK2 mutant. percent response, % at 10 µM. 2% of 5,900 active. AID 1893; in the data active means percent response mostly above about 71%, no sharp cut-off; inactive means mostly below about 38%;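 further: higher means compound restores mutant binding toward wildtype level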
MEKK3 confirm: MEKK3-MEK5 PB1 inhibition, single concentration confirmation | shares compounds with MEKK3 PB1 HTS | bead flow cytometry, Alexa488-MEK5 binding to MEKK3; active compounds read low | binding response (% of control), % at 10 µM | 1.8% of 5,900 active | AID 1894;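 active means binding response below 72% of control, or above a set upper limit, though filed actives all read lower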;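 further: 100% = DMSO only wells and 0% = binding blocked by excess unlabeled MEK5; lower values mean stronger disruption of MEK5 binding to MEKK3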
Numbers without * were called inactive; · = not tested or not shown; [ ] = dose if it differs, or a comment. The list is not random: actives were taken first. Their share in the collection is about 2.9%.

SMILES	Dynein cargo inh	MEKK3 PB1 HTS	MEKK2 WT-MEK5	ATG4B inh	B2AR ag	MEKK2 mut-MEK5	MEKK2wt confirm	MEKK2mut confirm	MEKK3 confirm
COc1ccc(/C=N/OC/C(O)=C(\C#N)c2nc3ccccc3[nH]2)cc1OC	0.56	101	102	0	3	-2	·	·	·
Cn1c(=O)oc2cc(S(=O)(=O)NCc3ccc(Cl)cc3)ccc21	·	0.0*[inhibitor]	-6.0*[inhibitor]	-6	-3	-57	93	-9	100
COc1cc(CNCCCN2CCOCC2)ccc1OCC(=O)Nc1cccc(C(F)(F)F)c1	-0.38	104	119	-8	18	8	·	·	·
Cc1cc(C)n(-c2ccc(C(=O)NC(C)C)cc2)n1	4.3	-1.0*[inhibitor]	-5.0*[inhibitor]	1	-7	-26	98	-8	96
COc1ccc(-c2ccnc(SCC(=O)N3CCN(c4ccccc4)CC3)n2)cc1	0.62	137*	121	1	-8	28	105	2	104
CN(CCCN1c2ccccc2CCc2ccccc21)CC(=O)c1ccc(Cl)cc1	·	107	165*	·	·	18	130	16	96
CCNCC(=O)N1c2ccccc2CCc2ccc(NC(=O)OC(C)C)cc21	·	106	137*	-2	13	7	127	18	106
CC(OC(=O)c1cccs1)C(=O)NCCc1ccccc1 (stereo not drawn)	·	100	102	-1	-4	4	·	·	·
CCOP(=O)(OCC)C(Nc1ccccn1)c1ccccc1 (stereo not drawn)	-0.24	135*	108	10	2	1	91	-14	94
NC(=O)C1CCN(C(=O)CCC(=O)c2cccs2)CC1	·	·	·	2	-2	·	·	·	·
CN1CCN(S(=O)(=O)c2cc([N+](=O)[O-])ccc2N/N=C/c2ccc(Cl)cc2)CC1	0.74	110	104	-3	-3	0	·	·	·
O=C(NCc1ccccc1)c1cccc(NC(=O)c2ccccc2)c1	·	·	·	8	-8	·	·	·	·
CCc1cc(=O)oc2c3c(cc(OCC(=O)NCCCn4ccnc4)c12)OC(C)(C)CC3	·	102	103	-36	-10	3	·	·	·
CC(=O)Nc1ccc(S(=O)(=O)N(Cc2ccccc2)c2ccccc2F)cc1	-0.7	96	89	0	-9	-10	·	·	·
COc1ccc(CCn2c(=O)[nH]c3cc(C(=O)NCCCN4CCOCC4)ccc3c2=O)cc1OC	-0.32	99	99	-12	-1	-2	·	·	·
O=C(NC1CCCC1)C(c1cccnc1)N(C(=O)c1csnn1)C1CCCC1 (stereo not drawn)	-0.042	75*[inhibitor]	104	-3	8	3	101	1	101
CCOc1ccc(C(=O)Nc2cccc(C(=O)O)c2)cc1Cl	-0.33	104	100	17	7	0	·	·	·
Cc1cc(C(=O)COC(=O)Cc2ccc(Br)cc2)c(C)n1C	·	·	·	21	1	·	·	·	·
CC(C)N=c1cc2n(-c3ccc(Cl)cc3)c3ccccc3nc-2cc1Nc1ccc(Cl)cc1	·	70*[inhibitor]	114	-6	33	22	95	14	53*
COc1ccc([N+](=O)[O-])cc1/C=N/NC(=O)CNC(=O)C(c1ccccc1)c1ccccc1	0.14	165*	109	-3	0	1	99	0	99
Cc1cc(C(F)F)nn1CC(=O)Nc1cc([N+](=O)[O-])ccc1F	0.62	97	96	-3	0	-1	·	·	·
